Test results taken from PubChem BioAssay.
Records with an inconclusive call do not appear.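 Rule for the calls, unless noted: active = RAM network inhibition above 8.4% in each of two replicates, 3 SD over the compound average; inconclusive = above 8.4% inhibition in only one replicate; inactive = 8.4% inhibition or less in each replicate.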

Key:
[1] = S. cerevisiae growth inhibition in permissive medium (OD615), pilot counter-assay for S. cerevisiae lifespan shortening project, permissive growth control (AID 705;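 active = growth inhibition above 25% in both replicates, a cutoff set 3 SD above the mean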); conditions: OD615, 24 h, at 10 µM, stronger effect = higher value
Outline: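 System: S. cerevisiae with engineered DeaD lifespan system / Measured by: absorbance (optical density) at 615 nm / Read-out: reduction in yeast growth (OD615) / Times: 4 h cell pre-growth, 24 h exposure at 30 °C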

[2] = S. cerevisiae growth inhibition in restrictive medium, OD615, pilot screen, restrictive growth control, yeast lifespan reduction project (AID 706;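 active = growth inhibition above a set limit, 3 SD over mean compound inhibition, in both replicates, cut at about 43% in these data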;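 note: modified DeaD lifespan yeast strain shifted to restrictive glucose medium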); conditions: OD615, 48 h, at 10 µM, stronger effect = higher value
Outline: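 System: Engineered S. cerevisiae DeaD strain | Buffer or medium: Glucose-based CSMM-D restrictive medium | Schedule: 4 h pre-incubation, 48 h exposure at 30 °C | Technique: Optical density at 615 nm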

[3] = doxorubicin toxicity protection in MRP-1 cells – H69AR cells, CellTiter-Glo, duplicate, MRP-1 activator project, pilot screen (AID 807;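 active = viability increase at or above a cutoff of the median across tested compounds plus 3 SD, cut at about 8.5% in these data, passing the limit was not always enough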;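 note: compound pretreatment 18-22 h then 72 h combined with doxorubicin; 0% = doxorubicin alone and 100% = vehicle without doxorubicin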); conditions: H69AR viability with doxorubicin, CellTiter-Glo luminescence; at 10 µM; stronger effect = higher value
[4] = viability of HCT116 without oncogenic beta-catenin – human colon tumor cells, pilot screen (AID 823;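 active = cell viability at or below a set limit in both duplicate runs, the limit being the all-compound median minus 4 SD, cut at about 23% in these data, passing the limit was not always enough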;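 note: 0% = wells killed by 20 µM Hyamine and 100% = untreated DMSO cell wells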); conditions: HCT116 beta-catenin knockout viability, CellTiter-Glo, 60 h; at 10 µM; stronger effect = lower value
[5] = viability of PTEN-null HCT116 cells – cell-based, HCT116 clonal line, CellTiter-Glo, pilot screen (AID 824;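 active = viability at or below 27.92% in each of two runs, the all-compound median minus 4 SD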;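 note: 0% = 20 µM Hyamine control and 100% = vehicle cell control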); conditions: HCT116 PTEN-deleted viability, 60 h, at 10 µM, stronger effect = lower value
[6] = RAM pathway blockade in budding yeast – dse1pr::URA3 reporter, 5-FOA selection, pilot screen (AID 869;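 active = inhibition over a set limit, the all-compound mean plus 3 SD, in both replicate runs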;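 note: 0% = DMSO wells with no growth and 100% = 10 µM 1-NA-PP1 with full growth; RAM network block rescues cells from 5-FOA so hits raise OD615 growth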); conditions: S. cerevisiae dse1pr::URA3 5-FOA growth, OD615, 2 d; at 10 µM; stronger effect = higher value; strain carries analog-sensitive mutant Cbk1 kinase
[7] = RAM signaling pathway blockade in yeast – S. cerevisiae, Pdr1DBD-CYC8 efflux-inhibited sensitized strain, primary screen (AID 1298);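 note: 0% = DMSO untreated cells without growth and 100% = 10 µM 1-NA-PP1 full growth; higher means more yeast growth rescued from 5-FOA killing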; conditions: S. cerevisiae cbk1-as DSE1-URA3 strain, 5-FOA growth OD615, 2 d; at 50 µM; stronger effect = higher value

CCOC(=O)Cn1c(=O)oc2cc(S(=O)(=O)NCc3cccs3)ccc21
inactive: growth inhibition [1] -3.16% | growth inhibition [2] 1.21% | viability increase [3] -1.22% | viability [4] 90.6% | viability [5] 86.9% | inhibition [6] 0.73% | RAM network inhibition [7] 0.2%

COC(=O)c1ccc(N=c2sc(C(=O)OC)cc(=O)n2C)cc1
inactive: growth inhibition [1] -4.13% | growth inhibition [2] -3.27% | viability increase [3] -5.93% | viability [4] 71.2% | viability [5] 62.5% | inhibition [6] 0.495% | RAM network inhibition [7] 3.85%

Cc1cc2ncn(C3CC(=O)N(Cc4ccc(N5CCCC5=O)cc4)C3=O)c2cc1C (configuration not stated)
inactive: growth inhibition [1] -7.9% | growth inhibition [2] 13.8% | viability increase [3] -0.37% | viability [4] 97.9% | viability [5] 98.5% | inhibition [6] 0.14% | RAM network inhibition [7] 1.48%

CCC(=O)Nc1ccc(C(=O)n2nc(C)cc2C)cc1
inactive: growth inhibition [1] 15.8% | growth inhibition [2] 7.33% | viability increase [3] -2.24% | viability [4] 103% | viability [5] 98.9% | inhibition [6] 1.12% | RAM network inhibition [7] -0.72%

CCCC(=O)NCCCc1nc2ccccc2n1C(C)C
inactive: growth inhibition [1] -18.1% | growth inhibition [2] -23.6% | viability increase [3] 1.18% | viability [4] 102% | viability [5] 96.2% | inhibition [6] 1.66% | RAM network inhibition [7] 3.95%

CN(C(=O)c1ccc2c(c1)OCO2)C1(C(=O)NC2CCCCC2)CCCCC1
inactive: growth inhibition [1] -8.36% | growth inhibition [2] 0.39% | viability increase [3] -1.06% | viability [4] 90.6% | viability [5] 83.6% | inhibition [6] 1.91% | RAM network inhibition [7] 0.21%

O=C(CN1CCOc2ccccc21)NCc1ccccc1
inactive: growth inhibition [1] -29.7% | growth inhibition [2] 4.34% | viability increase [3] -6.69% | viability [4] 98.2% | viability [5] 86% | inhibition [6] 0.395% | RAM network inhibition [7] 2.11%

Cc1ccc(OC(=O)CCC(=O)N2CCc3ccccc32)cc1
inactive: growth inhibition [1] -5.4% | growth inhibition [2] -2.35% | viability increase [3] -3.7% | viability [4] 89.6% | viability [5] 97.9% | inhibition [6] 2.2% | RAM network inhibition [7] 0.82%

O=S(=O)(c1ccc(OCc2nc3ccccc3s2)c(Cl)c1)N1CCOCC1
inactive: growth inhibition [1] -7% | growth inhibition [2] 9.42% | viability increase [3] -0.83% | viability [4] 91.5% | viability [5] 88.6% | inhibition [6] 1.26% | RAM network inhibition [7] -0.57%

CC(NC(=O)C1CCC(=O)N1Cc1ccc(F)cc1)c1ccc2c(c1)OCCO2 (configuration not stated)
inactive: growth inhibition [1] -1.08% | growth inhibition [2] -4.75% | viability increase [3] -1.94% | viability [4] 96.4% | viability [5] 94.9% | inhibition [6] 0.975% | RAM network inhibition [7] 4.36%

CCOC(=O)N1CCN(CC(O)c2ccc3cc[nH]c3c2)CC1 (configuration not stated)
inactive: growth inhibition [1] -10.8% | growth inhibition [2] -0.09% | viability increase [3] -3.2% | viability [4] 88.8% | viability [5] 88.4% | inhibition [6] 1.44% | RAM network inhibition [7] 1.94%

CCOC(=O)Cn1c(=O)oc2cc(S(=O)(=O)NCc3ccccn3)ccc21
inactive: growth inhibition [1] -14% | growth inhibition [2] -21.4% | viability increase [3] -1.25% | viability [4] 105% | viability [5] 95.1% | inhibition [6] 1.79% | RAM network inhibition [7] 3.14%

COCCN1C(=O)c2oc3ccccc3c(=O)c2C1c1ccc(O)c(OC)c1 (configuration not stated)
inactive: growth inhibition [1] -9.35% | growth inhibition [2] -0.41% | viability increase [3] -3.27% | viability [4] 97.5% | viability [5] 93.2% | inhibition [6] 0.49% | RAM network inhibition [7] 8.37%

CC(=O)c1sc(NC(=O)c2ccccc2F)nc1C
inactive: growth inhibition [1] -10.4% | growth inhibition [2] -3.2% | viability increase [3] -0.32% | viability [4] 79% | viability [5] 75.2% | inhibition [6] 0.31% | RAM network inhibition [7] 0.74%

Cc1nnc(SCCn2c(N(C)Cc3ccccc3)nc3c2c(=O)[nH]c(=O)n3C)s1
inactive: growth inhibition [1] -9.54% | growth inhibition [2] -5.15% | viability increase [3] -3.65% | viability [4] 99.8% | viability [5] 97.5% | inhibition [6] 2.33% | RAM network inhibition [7] 5.64%

CC1=C(C(=O)N2CCOCC2)C(c2cccs2)NC(=O)N1 (configuration not stated)
inactive: growth inhibition [1] 1.45% | growth inhibition [2] -1.81% | viability increase [3] -0.8% | viability [4] 99.8% | viability [5] 99.9% | inhibition [6] 1.26% | RAM network inhibition [7] 3.01%

O=C(Nc1nc(-c2ccccc2)cs1)c1cccs1
inactive: growth inhibition [1] -5.78% | growth inhibition [2] -1.27% | viability increase [3] -1.21% | viability [4] 66.3% | viability [5] 72.8% | inhibition [6] -0.845% | RAM network inhibition [7] 2.45%

N#CCn1nnc(-c2ccc3c(c2)OCO3)n1
inactive: growth inhibition [1] -5.24% | growth inhibition [2] 3.03% | viability increase [3] 3.41% | viability [4] 98.5% | viability [5] 103% | inhibition [6] 0.46% | RAM network inhibition [7] 0.16%

COc1ccc(OC)c(-c2nc(C(N)=O)c3[nH]c(=O)n(-c4ccc(F)cc4)c3n2)c1
inactive: growth inhibition [1] -0.485% | growth inhibition [2] -10.4% | viability increase [3] -2.73% | viability [4] 95.4% | viability [5] 103% | inhibition [6] 2.46% | RAM network inhibition [7] 0.16%

CCCn1c(CN2CCN(C(=O)c3ccco3)CC2)nc2c1c(=O)n(C)c(=O)n2C
inactive: growth inhibition [1] -14.1% | growth inhibition [2] -25.5% | viability increase [3] -1.84% | viability [4] 97% | viability [5] 93.8% | inhibition [6] 0.34% | RAM network inhibition [7] 2.82%

CC1CCCCN1C(=O)c1ccc(S(=O)(=O)N2CCCCC2C)cc1 (configuration not stated)
inactive: growth inhibition [1] -5.29% | growth inhibition [2] -15.2% | viability increase [3] -2.45% | viability [4] 96.7% | viability [5] 95.6% | inhibition [6] 1.99% | RAM network inhibition [7] 2.28%

Cc1ccc(S(=O)(=O)NCC(=O)N2CCCCC2)cc1
inactive: growth inhibition [1] -11.1% | growth inhibition [2] -11.9% | viability increase [3] -1.13% | viability [4] 97.8% | viability [5] 102% | inhibition [6] 0.465% | RAM network inhibition [7] 1.88%

C1CCC2(CC1)C1=C(CCCC1)Nc1nnnn12
inactive: growth inhibition [1] -4.35% | growth inhibition [2] 1.16% | viability increase [3] -1.07% | viability [4] 93.5% | viability [5] 87.8% | inhibition [6] 2.16% | RAM network inhibition [7] 5.77%

Cn1c(=O)oc2cc(S(=O)(=O)N3CCCC(C(=O)N4CCc5ccccc5C4)C3)ccc21 (configuration not stated)
inactive: growth inhibition [1] 1.16% | growth inhibition [2] -8.79% | viability increase [3] -2.62% | viability [4] 87.8% | viability [5] 84.9% | inhibition [6] 1.8% | RAM network inhibition [7] -0.89%

CC(=O)Nn1cc2c(c1-c1ccccc1)c(=O)n(C)c(=O)n2C
inactive: growth inhibition [1] -10% | growth inhibition [2] -3.13% | viability increase [3] 1.16% | viability [4] 93% | viability [5] 87.2% | inhibition [6] 1.5% | RAM network inhibition [7] 3.01%

CC1CCN(C(=O)C(Cc2ccccc2)n2cccc2)CC1 (configuration not stated)
inactive: growth inhibition [1] -6.79% | growth inhibition [2] -8.94% | viability increase [3] -3.15% | viability [4] 87.9% | viability [5] 79% | inhibition [6] 2.27% | RAM network inhibition [7] 5.92%

c1cn2c(NC3CCCC3)c(-c3ccc(N4CCOCC4)cc3)nc2cn1
inactive: growth inhibition [1] -2.94% | growth inhibition [2] 7.59% | viability increase [3] -4.3% | viability [4] 88.8% | viability [5] 77.8% | inhibition [6] 1.78% | RAM network inhibition [7] 3.25%

Cc1cc(C)nc(SCc2ccccc2C#N)n1
inactive: growth inhibition [1] -9.81% | growth inhibition [2] -6.26% | viability increase [3] -0.49% | viability [4] 98.8% | viability [5] 98% | inhibition [6] 0.705% | RAM network inhibition [7] 9.71%

CN1C(=O)CS(=O)c2ccc(C(=O)NCCC3=CCCCC3)cc21 (configuration not stated)
inactive: growth inhibition [1] 0.135% | growth inhibition [2] 0.3% | viability increase [3] -2.35% | viability [4] 81.3% | viability [5] 85% | inhibition [6] 0.265% | RAM network inhibition [7] 2.98%

Cc1c(N=C/C=C/c2ccccc2)cnn1C
inactive: growth inhibition [1] -8.46% | growth inhibition [2] -12.3% | viability increase [3] -5.08% | viability [4] 91.7% | viability [5] 90.5% | inhibition [6] 1.85% | RAM network inhibition [7] 3.36%

CCn1c(=O)c2cc(C(=O)NCCN3CCOCC3)sc2c2ccccc21
inactive: growth inhibition [1] -7.14% | growth inhibition [2] -3.89% | viability increase [3] -4.73% | viability [4] 92.2% | viability [5] 76.1% | inhibition [6] 2.47% | RAM network inhibition [7] 1.02%

O=C(NCC1CCCO1)c1ccc(CS(=O)(=O)c2ccc(Br)cc2)o1 (configuration not stated)
inactive: growth inhibition [1] -9.31% | growth inhibition [2] -13.1% | viability increase [3] -1.53% | viability [4] 97.8% | viability [5] 97.9% | inhibition [6] 1.06% | RAM network inhibition [7] 2.45%

COc1ccc(S(=O)(=O)Nc2ccc3c(c2)OCO3)cc1C(=O)O
inactive: growth inhibition [1] -4.6% | growth inhibition [2] -5.47% | viability increase [3] -1.95% | viability [4] 93.5% | viability [5] 94.5% | inhibition [6] 0.425% | RAM network inhibition [7] 3.99%

Cc1ccc(-c2nc(-c3ccccc3)no2)c(Cl)c1
inactive: growth inhibition [1] -6.6% | growth inhibition [2] -11.1% | viability increase [3] -4.72% | viability [4] 78.9% | viability [5] 78% | inhibition [6] 3.96% | RAM network inhibition [7] 3.45%

O/N=C1/CCc2cccc3cccc1c23
inactive: growth inhibition [1] -11.1% | growth inhibition [2] 0.79% | viability increase [3] -3.93% | viability [4] 96.1% | viability [5] 103% | inhibition [6] 2.06% | RAM network inhibition [7] -0.11%

c1csc(Cc2nc3ccccc3[nH]2)c1
inactive: growth inhibition [1] -8.51% | growth inhibition [2] -11.8% | viability increase [3] 0.14% | viability [4] 97.8% | viability [5] 100% | inhibition [6] 2.71% | RAM network inhibition [7] -0.01%
